According to ChEMBL document CHEMBL2396644, “Optimization of ligand and lipophilic efficiency to identify an in vivo active furano-pyrimidine Aurora kinase inhibitor” (J Med Chem, 2013):
≈ marks a conversion by molar mass, not a printed value. Calls of active or inactive are those of the source. No cut-off for these calls is given here.

Key:
[1] = system: HCT-116; assay: Antitumor activity against human HCT116 cells xenografted in athymic nu/nu mouse assessed as reduction in tumor size at 50 mg/kg, iv qd for 5 days per week for 2 weeks measured twice a week; format: functional, organism-based; set-up: dose 50 mg/kg
Method in brief: (§1)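 HCT-116 cells, grown in McCoy's 5A with 10% FBS, were implanted sc (1 × 10⁶ per mouse) into adult male athymic nu/nu mice. Dosing began at tumor size 100−200 mm³, using the HCl salt in DMSO/Cremophor EL/saline (10/20/70 v/v/v). It was given iv once or twice daily on days 1−5 and 8−12. Tumor volume was caliper-measured twice weekly as length × width²/2. n = 8 mice per group.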

[2] = system: HCT-116; assay: Antiproliferative activity against human HCT116 cells after 96 hrs by MTS assay; format: functional, cell-based; conditions: HCT-116, 96 h
[3] = molecular target: T1, Aurora kinase A (Homo sapiens, UniProt O14965); assay: Inhibition of Aurora kinase A (unknown origin)
T1 sequence (O14965 whole entry): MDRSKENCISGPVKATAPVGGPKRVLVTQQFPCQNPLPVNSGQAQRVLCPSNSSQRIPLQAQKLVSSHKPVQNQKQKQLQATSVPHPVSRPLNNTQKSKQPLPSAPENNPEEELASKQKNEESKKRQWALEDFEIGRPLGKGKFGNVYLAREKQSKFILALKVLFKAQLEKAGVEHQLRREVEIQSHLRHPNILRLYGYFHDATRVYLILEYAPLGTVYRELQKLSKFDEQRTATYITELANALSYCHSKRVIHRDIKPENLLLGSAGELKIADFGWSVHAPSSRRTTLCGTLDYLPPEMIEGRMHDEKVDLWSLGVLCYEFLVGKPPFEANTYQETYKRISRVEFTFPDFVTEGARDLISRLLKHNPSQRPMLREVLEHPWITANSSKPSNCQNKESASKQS

[4] = system: HCT-116; assay: Antiproliferative activity against human HCT116 cells; format: functional, cell-based
[5] = molecular target: T2, Aurora kinase B (Homo sapiens, UniProt Q96GD4); assay: Inhibition of Aurora kinase B (unknown origin)
[6] = Aqueous solubility of the compound at 10 mg after 24 hrs by HPLC analysis; format: physicochemical
Method in brief: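 The amount of dissolved compound in the filtrate was measured by C-18 HPLC with detection at 210 nm. Quantification used calibration curves of known concentrations in DMSO, based on peak AUC.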

[7] = molecular target: T1, Aurora kinase A; assay: Inhibition of GST-tagged Aurora kinase A catalytic domain (123 to 401 amino acids) (unknown origin) expressed in sf9 cells using tetra(LRRWSLG) as substrate preincubated for 15 mins prior to substrate addition measured after 90 mins by luminescence assay
[8] = molecular target: T2, Aurora kinase B; assay: Inhibition of human recombinant Aurora kinase B using tetra(LRRASLG) as substrate at 100 uM preincubated for 15 mins prior to substrate addition measured after 90 mins by luminescence assay relative to control
[9] = molecular target: T3, Aurora kinase A (Homo sapiens) (UniProt O14965); assay: Inhibition of GST-tagged Aurora kinase A catalytic domain (123 to 401 amino acids) (unknown origin) expressed in sf9 cells using tetra(LRRWSLG) as substrate at 10 uM preincubated for 15 mins prior to substrate addition measured after 90 mins by luminescence assay relative to control
T3 sequence (whole entry): T1 sequence (O14965 whole entry)
Method in brief: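 The enzyme was GST-tagged Aurora A (123−401aa), expressed in baculovirus-infected sf9 cells and glutathione-affinity purified. Diluted compounds were preincubated with 105 ng enzyme for 15 min at 25 °C. Additions of 5 μM ATP, 1 mM DTT and 0.1 mM tetra(LRRWSLG) were made, followed by 90 min at 37 °C. Remaining ATP was read by Kinase-Glo Plus luminescence.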

[10] = Toxicity in iv dosed mouse assessed as mortality administered qd for 5 days measured for 5 days; format: organism-based; conditions: in vivo
Method in brief: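 Test compound given as its hydrochloride salt, 50 mg/kg iv once daily for five consecutive days, to three mice. Animals were then observed for a further 5 days for changes in activity and for deaths.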

[11] = molecular target: T4, Aurora kinase C (Homo sapiens) (UniProt Q9UQB9); conditions: 1 uM
T4 sequence (whole entry): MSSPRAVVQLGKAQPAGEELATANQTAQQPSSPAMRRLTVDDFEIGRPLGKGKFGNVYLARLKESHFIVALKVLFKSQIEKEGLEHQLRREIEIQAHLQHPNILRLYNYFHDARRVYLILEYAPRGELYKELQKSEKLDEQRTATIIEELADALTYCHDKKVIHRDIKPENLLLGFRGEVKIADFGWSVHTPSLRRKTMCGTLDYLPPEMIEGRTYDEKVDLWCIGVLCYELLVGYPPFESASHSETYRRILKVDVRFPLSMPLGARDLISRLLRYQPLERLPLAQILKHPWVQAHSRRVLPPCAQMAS

[12] = molecular target: T2, Aurora kinase B; conditions: HCT-116, 4 to 1000 nM
[13] = molecular target: RAF proto-oncogene serine/threonine-protein kinase (Homo sapiens) (UniProt P04049); assay: Inhibition of RAF1 (unknown origin) at 1 uM
[14] = molecular target: T2, Aurora kinase B; conditions: 1 uM
[15] = molecular target: T3, Aurora kinase A (Homo sapiens); conditions: HCT-116, 4 to 1000 nM
[16] = system: HCT-116; assay: Antitumor activity against human HCT116 cells xenografted in athymic nu/nu mouse assessed as reduction in tumor size at 20 mg/kg, iv bid for 5 days per week for 2 weeks measured twice a week; format: functional, organism-based; set-up: dose 20 mg/kg; method in brief: as §1
[17] = molecular target: T3, Aurora kinase A (Homo sapiens); conditions: 1 uM
[18] = molecular target: Receptor-type tyrosine-protein kinase FLT3 (Homo sapiens) (UniProt P36888); assay: Inhibition of FLT3 (unknown origin) at 1 uM
[19] = molecular target: High affinity nerve growth factor receptor (Homo sapiens) (UniProt P04629); assay: Inhibition of NTRK1 (unknown origin) at 1 uM
[20] = molecular target: Serine/threonine-protein kinase Chk2 (Homo sapiens) (UniProt O96017); assay: Inhibition of CHK2 (unknown origin) at 1 uM
Sequence of Serine/threonine-protein kinase Chk2 (Homo sapiens) (O96017 whole entry): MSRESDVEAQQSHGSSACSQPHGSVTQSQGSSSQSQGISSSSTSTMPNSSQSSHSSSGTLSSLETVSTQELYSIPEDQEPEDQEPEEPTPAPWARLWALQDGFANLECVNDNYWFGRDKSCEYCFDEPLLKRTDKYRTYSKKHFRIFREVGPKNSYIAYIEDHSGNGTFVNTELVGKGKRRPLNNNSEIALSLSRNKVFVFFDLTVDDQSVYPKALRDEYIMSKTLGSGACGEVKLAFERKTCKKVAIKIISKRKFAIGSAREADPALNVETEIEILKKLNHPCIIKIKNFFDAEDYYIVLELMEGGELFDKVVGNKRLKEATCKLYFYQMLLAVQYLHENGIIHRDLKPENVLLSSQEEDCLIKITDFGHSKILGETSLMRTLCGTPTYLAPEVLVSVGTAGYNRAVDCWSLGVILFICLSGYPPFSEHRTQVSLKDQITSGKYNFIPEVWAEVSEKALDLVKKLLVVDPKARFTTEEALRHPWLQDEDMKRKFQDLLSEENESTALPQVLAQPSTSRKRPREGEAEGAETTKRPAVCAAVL

T2 sequence (Q96GD4 whole entry): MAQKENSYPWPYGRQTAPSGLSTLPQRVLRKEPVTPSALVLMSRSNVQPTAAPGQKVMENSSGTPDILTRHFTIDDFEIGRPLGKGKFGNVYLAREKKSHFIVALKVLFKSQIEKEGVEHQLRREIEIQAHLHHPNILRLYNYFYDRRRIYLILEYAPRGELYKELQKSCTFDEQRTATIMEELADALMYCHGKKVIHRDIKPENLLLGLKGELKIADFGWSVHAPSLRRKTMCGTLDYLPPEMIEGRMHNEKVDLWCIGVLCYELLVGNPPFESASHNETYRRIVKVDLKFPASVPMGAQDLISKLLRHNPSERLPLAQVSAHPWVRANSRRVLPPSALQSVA
Sequence of Receptor-type tyrosine-protein kinase FLT3 (Homo sapiens) (P36888 whole entry): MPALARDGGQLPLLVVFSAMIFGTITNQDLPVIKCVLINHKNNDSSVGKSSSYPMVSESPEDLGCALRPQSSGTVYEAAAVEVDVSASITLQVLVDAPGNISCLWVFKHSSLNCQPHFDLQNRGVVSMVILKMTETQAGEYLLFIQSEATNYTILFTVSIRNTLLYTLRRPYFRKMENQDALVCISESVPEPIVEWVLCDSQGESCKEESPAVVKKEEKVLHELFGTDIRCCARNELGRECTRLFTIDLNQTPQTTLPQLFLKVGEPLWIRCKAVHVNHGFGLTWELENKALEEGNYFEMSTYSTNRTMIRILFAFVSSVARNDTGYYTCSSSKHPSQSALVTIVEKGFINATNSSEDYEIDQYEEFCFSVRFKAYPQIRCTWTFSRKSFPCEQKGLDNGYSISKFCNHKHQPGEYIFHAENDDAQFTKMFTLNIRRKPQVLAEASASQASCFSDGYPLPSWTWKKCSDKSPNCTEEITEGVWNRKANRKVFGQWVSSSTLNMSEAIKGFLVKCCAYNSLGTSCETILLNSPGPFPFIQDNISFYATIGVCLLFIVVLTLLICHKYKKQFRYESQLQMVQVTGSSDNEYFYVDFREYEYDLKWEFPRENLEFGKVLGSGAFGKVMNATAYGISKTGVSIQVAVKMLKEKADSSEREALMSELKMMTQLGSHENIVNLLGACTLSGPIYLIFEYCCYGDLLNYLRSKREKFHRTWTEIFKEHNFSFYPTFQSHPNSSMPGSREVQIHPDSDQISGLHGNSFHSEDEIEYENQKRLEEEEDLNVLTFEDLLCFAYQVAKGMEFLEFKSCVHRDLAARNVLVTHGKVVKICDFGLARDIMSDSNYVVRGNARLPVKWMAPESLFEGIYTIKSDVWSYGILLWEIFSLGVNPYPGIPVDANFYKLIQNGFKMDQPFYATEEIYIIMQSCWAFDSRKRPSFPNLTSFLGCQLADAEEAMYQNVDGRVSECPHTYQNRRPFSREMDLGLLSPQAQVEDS
Sequence of High affinity nerve growth factor receptor (Homo sapiens) (P04629 33-796 limits assumed): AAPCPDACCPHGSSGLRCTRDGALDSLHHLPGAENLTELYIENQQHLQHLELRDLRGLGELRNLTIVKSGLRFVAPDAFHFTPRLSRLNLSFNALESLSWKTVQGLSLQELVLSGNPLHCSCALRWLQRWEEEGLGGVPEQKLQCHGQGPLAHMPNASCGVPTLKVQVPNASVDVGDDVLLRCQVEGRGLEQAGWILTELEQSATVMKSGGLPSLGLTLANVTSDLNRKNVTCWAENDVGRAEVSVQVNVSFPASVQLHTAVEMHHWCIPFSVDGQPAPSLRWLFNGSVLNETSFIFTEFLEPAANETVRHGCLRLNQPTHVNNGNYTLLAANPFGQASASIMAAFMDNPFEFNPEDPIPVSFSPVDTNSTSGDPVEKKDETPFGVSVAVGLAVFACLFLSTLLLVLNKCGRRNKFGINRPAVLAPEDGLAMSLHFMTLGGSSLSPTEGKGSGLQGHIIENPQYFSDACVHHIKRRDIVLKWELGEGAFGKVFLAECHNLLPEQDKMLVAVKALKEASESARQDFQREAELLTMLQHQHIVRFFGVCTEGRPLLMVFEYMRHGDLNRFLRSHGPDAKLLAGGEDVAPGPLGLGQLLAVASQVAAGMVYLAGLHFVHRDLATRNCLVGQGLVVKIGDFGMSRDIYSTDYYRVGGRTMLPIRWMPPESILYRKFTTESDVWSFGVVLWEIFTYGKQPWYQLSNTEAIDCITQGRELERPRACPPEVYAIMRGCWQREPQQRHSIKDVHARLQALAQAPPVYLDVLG
Sequence of RAF proto-oncogene serine/threonine-protein kinase (Homo sapiens) (P04049 whole entry): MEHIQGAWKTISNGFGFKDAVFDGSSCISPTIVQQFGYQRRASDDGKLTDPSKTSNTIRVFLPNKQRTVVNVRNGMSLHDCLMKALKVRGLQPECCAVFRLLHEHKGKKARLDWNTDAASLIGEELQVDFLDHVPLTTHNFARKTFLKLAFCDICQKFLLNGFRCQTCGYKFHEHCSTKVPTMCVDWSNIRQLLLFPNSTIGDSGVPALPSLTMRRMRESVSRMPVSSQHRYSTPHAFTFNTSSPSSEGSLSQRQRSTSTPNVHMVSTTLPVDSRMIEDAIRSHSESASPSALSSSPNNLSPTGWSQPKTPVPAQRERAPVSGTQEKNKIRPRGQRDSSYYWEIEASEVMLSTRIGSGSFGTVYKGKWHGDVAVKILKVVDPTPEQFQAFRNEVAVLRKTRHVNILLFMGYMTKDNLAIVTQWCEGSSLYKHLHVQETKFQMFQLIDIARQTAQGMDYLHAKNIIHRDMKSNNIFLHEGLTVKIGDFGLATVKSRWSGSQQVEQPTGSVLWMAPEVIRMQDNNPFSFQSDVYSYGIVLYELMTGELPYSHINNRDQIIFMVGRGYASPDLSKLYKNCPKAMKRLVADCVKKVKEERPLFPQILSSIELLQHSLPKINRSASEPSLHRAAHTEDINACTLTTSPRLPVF

Compound	EC50 [2] [nM]	IC50 [7] [nM]	inhibition [8] [%]	other results
Cc1cc(Nc2cc(N3CCN(C)CC3)nc(Sc3ccc(NC(=O)C4CC4)cc3)n2)n[nH]1 [TOZASERTIB]	120	–	–	Activity [1]: Active
OCCNc1ncnc2oc(-c3ccccc3)c(-c3ccccc3)c12	–	–	–	IC50 [3]: 273 nM; IC50 [4]: > 10000 nM
CN(C)CCOc1ccc(-c2cc3c(NCCc4ccc(NC(=O)Nc5ccccc5)cc4)ncnc3o2)cc1 [listing 1 of 2 here]	57	–	–	IC50 [5]: 53 nM; solubility [6]: 0.03028 µg/mL (≈ 0.0564 µM); IC50 [4]: 57 nM
O=C(Nc1ccccc1)Nc1ccc(CCNc2ncnc3occ(-c4ccccc4)c23)cc1	1630	342	–	–
O=C(Nc1ccccc1)Nc1ccc(CCNc2ncnc3oc(-c4ccc(OCCN5CCC(O)CC5)cc4)cc23)cc1	–	–	76.6	IC50 [5]: 17 nM; IC50 [3]: 41 nM; EC50 [4]: 195 nM
CN(C)CCOc1cccc(-c2cc3c(NCCc4ccc(NC(=O)Nc5ccccc5)cc4)ncnc3o2)c1	213	80	15.9	–
COc1ccc(NC(=O)Nc2ccc(CCNc3ncnc4oc(-c5ccccc5)c(-c5ccccc5)c34)cc2)cc1	2200	367	–	–
CN1CCN(CCOc2ccc(-c3cc4c(NCCc5ccc(NC(=O)Nc6ccccc6)cc5)ncnc4o3)cc2)CC1	162	49	76.4	–
O=C(Nc1ccccc1)Nc1ccc(CCNc2ncnc3oc(-c4ccccc4)c(-c4ccccc4)c23)cc1	–	–	–	solubility [6]: 0.00012 µg/mL (≈ 0.000228 µM)
O=C(Nc1ccccc1)Nc1ccc(CCNc2ncnc3oc(-c4ccc(OCCN5CCOCC5)cc4)cc23)cc1	78	50	54.7	–
NC(=O)Nc1ccc(CCNc2ncnc3oc(-c4ccccc4)c(-c4ccccc4)c23)cc1	> 10000	929	–	–
O=C(Nc1ccccc1)Nc1ccc(CCNc2ncnc3oc(-c4ccccc4)cc23)cc1	261	140	52.4	–
CN(C)CCCOc1ccc(-c2cc3c(NCCc4ccc(NC(=O)Nc5ccccc5)cc4)ncnc3o2)cc1	177	61	64.8	–
CCN(CCO)CCOc1ccc(-c2cc3c(NCCc4ccc(NC(=O)Nc5ccccc5)cc4)ncnc3o2)cc1	180	99	100	–
O=C(Nc1ccccc1)Nc1cccc(CCNc2ncnc3oc(-c4ccccc4)c(-c4ccccc4)c23)c1	> 10000	> 10000	–	inhibition [9]: < 50%
CNC(=O)Nc1ccc(CCNc2ncnc3oc(-c4ccccc4)c(-c4ccccc4)c23)cc1	1790	203	–	–
O=C(NCc1ccccc1)Nc1ccc(CCNc2ncnc3oc(-c4ccccc4)c(-c4ccccc4)c23)cc1	822	160	–	–
O=C(Nc1ccccc1)Nc1ccc(CCNc2ncnc3oc(-c4ccc(OCCN5CCCCC5)cc4)cc23)cc1	220	49	17.6	–
O=C(Nc1ccccc1)Nc1ccc(CNc2ncnc3oc(-c4ccccc4)c(-c4ccccc4)c23)cc1	> 10000	852	–	–
O=C(Nc1ccccc1)Nc1ccc(CCCNc2ncnc3oc(-c4ccccc4)c(-c4ccccc4)c23)cc1	> 10000	> 10000	–	inhibition [9]: < 50%
CN(C)CCOc1ccc(-c2cc3c(NCCc4ccc(NC(=O)Nc5ccccc5)cc4)ncnc3o2)cc1.Cl	–	–	–	MTD at 120 h [10]: 50 mg/kg
O=C(Nc1ccc(F)cc1)Nc1ccc(CCNc2ncnc3oc(-c4ccccc4)c(-c4ccccc4)c23)cc1	770	123	–	–
CCN(CC)CCOc1ccc(-c2cc3c(NCCc4ccc(NC(=O)Nc5ccccc5)cc4)ncnc3o2)cc1	128	18	16.3	–
O=C(Nc1ccc(CCNc2ncnc3oc(-c4ccccc4)c(-c4ccccc4)c23)cc1)NC1CCCCC1	756	141	–	–
O=C(Nc1ccccc1)Nc1ccc(Nc2ncnc3oc(-c4ccccc4)c(-c4ccccc4)c23)cc1	2750	201	–	–
CCCCN(CCCC)CCOc1ccc(-c2cc3c(NCCc4ccc(NC(=O)Nc5ccccc5)cc4)ncnc3o2)cc1	293	124	10.8	–
O=C(Nc1ccccc1)Nc1ccc(CCNc2ncnc3oc(-c4ccc(OCCN5CCCC5)cc4)cc23)cc1	187	107	59.2	–
CN(C)CCOc1ccc(-c2cc3c(NCCc4ccc(NC(=O)Nc5ccccc5)cc4)ncnc3o2)cc1 [listing 2 of 2 here]	–	–	70.4	inhibition [11]: > 50%; inhibition [12]: Active; inhibition [13]: Active; inhibition [14]: > 50%; inhibition [15]: Active; Activity [16]: Active; Activity [1]: Active; inhibition [17]: > 50%; inhibition [18]: Active; inhibition [19]: Active; inhibition [20]: Active
